The source made the active and inactive calls. The calls are words filed in the database; no cut-off is given here.
How the values were obtained:
[1] = target: P2Y purinoceptor 2 (Homo sapiens, UniProt P41231, C278S); assay: Antagonist activity at N-terminal HA epitope-tagged human P2Y2 receptor C278S mutant expressed in human 1321N1 cells assessed as inhibition of UTP-induced calcium mobilization; format: functional, cell-based
Procedure, shortened: (§1)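 1321N1 cells expressing wild-type or mutant receptor were dye-loaded with Oregon Green BAPTA-1/AM in Krebs-HEPES pH 7.4. Antagonist was preincubated for 20 min at 28 °C in the dark. Cells were then stimulated with UTP at a concentration giving 80-90% of maximal response. Calcium fluorescence read at 520 nm (excitation 485 nm).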

[2] = target: T1, P2Y purinoceptor 2 (Homo sapiens, UniProt P41231); assay: Antagonist activity at N-terminal HA epitope-tagged wild type 3 human P2Y2 receptor expressed in human 1321N1 cells assessed as inhibition of UTP-induced calcium mobilization; format: functional, cell-based; procedure, shortened: as §1
[3] = target: P2Y purinoceptor 2 (Homo sapiens, UniProt P41231, Y114A); assay: Antagonist activity at N-terminal HA epitope-tagged human P2Y2 receptor Y114A mutant expressed in human 1321N1 cells assessed as inhibition of UTP-induced calcium mobilization; format: functional, cell-based; procedure, shortened: as §1
[4] = target: T1, P2Y purinoceptor 2; assay: Antagonist activity at N-terminal HA epitope-tagged wild type 4 human P2Y2 receptor expressed in human 1321N1 cells assessed as inhibition of UTP-induced calcium mobilization; format: functional, cell-based
[5] = test system: P2Y purinoceptor 2 (Homo sapiens), P41231 [UNDEFINED MUTATION]; assay: Ratio of IC50 for N-terminal HA epitope-tagged human P2Y2 receptor C278S mutant to IC50 for wild type 3 human P2Y2 receptor
[6] = target: P2Y purinoceptor 2 (Homo sapiens, UniProt P41231, R177A/R180A); assay: Antagonist activity at N-terminal HA epitope-tagged human P2Y2 receptor R177A_R180A double mutant expressed in human 1321N1 cells assessed as inhibition of UTP-induced calcium mobilization; format: functional, cell-based; procedure, shortened: as §1
[7] = target: P2Y purinoceptor 2 (Homo sapiens, UniProt P41231, Y118A); assay: Antagonist activity at N-terminal HA epitope-tagged human P2Y2 receptor Y118A mutant expressed in human 1321N1 cells assessed as inhibition of UTP-induced calcium mobilization; format: functional, cell-based; procedure, shortened: as §1
[8] = target: P2Y purinoceptor 2 (Homo sapiens, UniProt P41231, Y198A); assay: Antagonist activity at N-terminal HA epitope-tagged human P2Y2 receptor Y198A mutant expressed in human 1321N1 cells assessed as inhibition of UTP-induced calcium mobilization; format: functional, cell-based; procedure, shortened: as §1
[9] = target: T1, P2Y purinoceptor 2; assay: Agonist activity at N-terminal HA epitope-tagged human P2Y2 receptor expressed in human 1321N1 cells assessed as increase in intracellular calcium level at 100 µM

T1 sequence (P41231 whole entry): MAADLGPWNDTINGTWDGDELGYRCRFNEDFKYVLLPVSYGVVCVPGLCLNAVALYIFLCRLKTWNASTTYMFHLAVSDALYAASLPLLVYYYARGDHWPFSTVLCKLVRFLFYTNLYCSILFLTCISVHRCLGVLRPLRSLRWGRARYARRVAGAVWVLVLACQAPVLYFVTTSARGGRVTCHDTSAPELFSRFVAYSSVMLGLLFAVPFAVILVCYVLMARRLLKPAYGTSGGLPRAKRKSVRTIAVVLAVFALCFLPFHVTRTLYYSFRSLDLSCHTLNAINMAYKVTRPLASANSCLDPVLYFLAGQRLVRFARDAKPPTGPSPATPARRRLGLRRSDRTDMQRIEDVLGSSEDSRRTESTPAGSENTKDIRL
P2Y purinoceptor 2 (Homo sapiens, UniProt P41231, Y114A), sequence (P41231 whole entry Y114A): as the sequence (P41231 whole entry) above, with Y114A counted along it
P2Y purinoceptor 2 (Homo sapiens, UniProt P41231, R177A/R180A), sequence (P41231 whole entry R177A/R180A): as the sequence (P41231 whole entry) above, with R177A, R180A counted along it
P2Y purinoceptor 2 (Homo sapiens), P41231 [UNDEFINED MUTATION], sequence (P41231 whole entry, looked up, stated change not applied): as the sequence (P41231 whole entry) above
P2Y purinoceptor 2 (Homo sapiens, UniProt P41231, Y198A), sequence (P41231 whole entry Y198A): as the sequence (P41231 whole entry) above, with Y198A counted along it
P2Y purinoceptor 2 (Homo sapiens, UniProt P41231, C278S), sequence (P41231 whole entry C278S): as the sequence (P41231 whole entry) above, with C278S counted along it
P2Y purinoceptor 2 (Homo sapiens, UniProt P41231, Y118A), sequence (P41231 whole entry Y118A): as the sequence (P41231 whole entry) above, with Y118A counted along it

| IC50 [1] [µM] | IC50 [2] [µM] | IC50 [3] [µM] | IC50 [4] [µM] | Ratio IC50 [5] | IC50 [6] [µM] | IC50 [7] [µM] | IC50 [8] [µM] | Activity [9] | SMILES |
| --- | --- | --- | --- | --- | --- | --- | --- | --- | --- |
| 3.44 | 21.9 | 24.6 | 21.7 | 0.2 | 26.5 | 22.4 | 21.1 |  | COc1ccc(Nc2cc(S(=O)(=O)O)c(N)c3c2C(=O)c2ccccc2C3=O)cc1 |
|  |  |  |  |  |  |  |  | Active | C[N+](C)(C)CCOC(N)=O |
